pEC50: −log10 of the molar value. Activity calls are given as the source filed them. The rule behind the calls is not given here.
Key:
Assay type in all cases: cell-based
[1] = target: T1, Retinoic acid receptor RXR-beta (Homo sapiens, UniProt P28702); test: Agonist activity at Gal4-LBD fused RXRbeta (unknown origin) expressed in HEK293T cells after 14 to 16 hrs by dual-Glo luciferase assay
T1 sequence (P28702 whole entry): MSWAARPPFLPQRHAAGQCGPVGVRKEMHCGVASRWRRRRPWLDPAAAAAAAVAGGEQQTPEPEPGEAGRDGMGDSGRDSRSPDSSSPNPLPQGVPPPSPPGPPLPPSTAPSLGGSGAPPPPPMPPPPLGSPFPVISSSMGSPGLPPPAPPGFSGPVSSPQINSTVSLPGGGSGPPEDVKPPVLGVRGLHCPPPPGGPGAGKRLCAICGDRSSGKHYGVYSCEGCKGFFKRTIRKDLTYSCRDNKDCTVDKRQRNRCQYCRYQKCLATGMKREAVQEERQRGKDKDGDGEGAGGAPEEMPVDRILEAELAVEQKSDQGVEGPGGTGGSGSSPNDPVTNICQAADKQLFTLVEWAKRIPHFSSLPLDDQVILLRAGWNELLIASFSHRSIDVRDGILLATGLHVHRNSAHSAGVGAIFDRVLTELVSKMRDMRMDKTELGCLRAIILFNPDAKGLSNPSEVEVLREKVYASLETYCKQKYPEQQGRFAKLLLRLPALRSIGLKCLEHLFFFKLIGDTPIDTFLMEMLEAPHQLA
Method in brief: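 Gal4-hybrid RXRα/β/γ reporter gene assays in HEK293T cells. Fold activation is the maximal fold activation versus 0.1% DMSO.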

[2] = target: T2, Retinoic acid receptor beta (Homo sapiens) (UniProt P10826); test: Agonist activity at Gal4-LBD fused RARbeta (unknown origin) expressed in HEK293T cells at 10 uM after 14 to 16 hrs by dual-Glo luciferase assay
T2 sequence (whole entry): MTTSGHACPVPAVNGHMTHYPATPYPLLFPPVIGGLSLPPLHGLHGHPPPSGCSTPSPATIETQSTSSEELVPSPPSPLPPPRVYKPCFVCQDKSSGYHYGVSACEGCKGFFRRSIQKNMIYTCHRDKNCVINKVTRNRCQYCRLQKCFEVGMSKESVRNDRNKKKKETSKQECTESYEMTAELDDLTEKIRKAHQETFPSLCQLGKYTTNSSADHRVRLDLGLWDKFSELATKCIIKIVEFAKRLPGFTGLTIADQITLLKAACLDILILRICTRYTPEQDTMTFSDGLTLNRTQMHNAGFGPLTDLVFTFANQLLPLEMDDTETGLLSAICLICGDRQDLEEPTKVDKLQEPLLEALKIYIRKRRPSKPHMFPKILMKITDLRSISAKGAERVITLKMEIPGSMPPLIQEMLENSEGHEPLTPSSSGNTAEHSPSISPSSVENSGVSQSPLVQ
Method in brief: (§1)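 Gal4-hybrid reporter gene selectivity panel of related nuclear receptors (PPARα/β/γ, RARα/β/γ) in HEK293T cells. Activity is read as mean fold activation versus 0.1% DMSO vehicle, n ≥ 2.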

[3] = target: T3, Peroxisome proliferator-activated receptor alpha (Homo sapiens) (UniProt Q07869); test: Agonist activity at Gal4-LBD fused PPARalpha (unknown origin) expressed in HEK293T cells at 10 uM after 14 to 16 hrs by dual-Glo luciferase assay; method in brief: as §1
T3 sequence (whole entry): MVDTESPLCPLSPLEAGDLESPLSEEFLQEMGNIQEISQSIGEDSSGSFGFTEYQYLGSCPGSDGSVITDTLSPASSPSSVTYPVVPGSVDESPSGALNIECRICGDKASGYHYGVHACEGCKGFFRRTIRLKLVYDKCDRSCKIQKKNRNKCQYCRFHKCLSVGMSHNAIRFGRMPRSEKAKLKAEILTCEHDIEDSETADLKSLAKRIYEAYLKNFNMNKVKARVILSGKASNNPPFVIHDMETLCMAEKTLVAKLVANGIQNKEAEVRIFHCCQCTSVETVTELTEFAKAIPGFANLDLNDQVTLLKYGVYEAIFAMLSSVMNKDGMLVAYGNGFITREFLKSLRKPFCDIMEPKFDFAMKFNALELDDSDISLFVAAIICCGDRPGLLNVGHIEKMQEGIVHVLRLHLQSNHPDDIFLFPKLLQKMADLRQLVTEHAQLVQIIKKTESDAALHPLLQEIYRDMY

[4] = target: T4, Peroxisome proliferator-activated receptor delta (Homo sapiens) (UniProt Q03181); test: Agonist activity at Gal4-LBD fused PPARbeta (unknown origin) expressed in HEK293T cells at 10 uM after 14 to 16 hrs by dual-Glo luciferase assay; method in brief: as §1
T4 sequence (whole entry): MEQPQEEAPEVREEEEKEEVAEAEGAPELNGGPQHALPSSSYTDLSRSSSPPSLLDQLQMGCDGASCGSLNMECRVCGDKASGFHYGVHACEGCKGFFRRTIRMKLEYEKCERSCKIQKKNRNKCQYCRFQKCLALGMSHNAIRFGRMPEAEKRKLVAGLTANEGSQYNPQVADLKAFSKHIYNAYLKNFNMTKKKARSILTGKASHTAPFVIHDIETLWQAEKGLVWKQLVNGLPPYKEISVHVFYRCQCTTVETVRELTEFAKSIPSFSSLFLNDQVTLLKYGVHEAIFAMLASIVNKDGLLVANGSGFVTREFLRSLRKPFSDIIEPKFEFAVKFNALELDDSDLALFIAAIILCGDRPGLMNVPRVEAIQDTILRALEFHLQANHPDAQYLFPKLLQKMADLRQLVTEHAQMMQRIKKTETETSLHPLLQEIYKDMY

[5] = target: T5, Peroxisome proliferator-activated receptor gamma (Homo sapiens) (UniProt P37231); test: Agonist activity at Gal4-LBD fused PPARgamma (unknown origin) expressed in HEK293T cells at 10 uM after 14 to 16 hrs by dual-Glo luciferase assay; method in brief: as §1
T5 sequence (whole entry): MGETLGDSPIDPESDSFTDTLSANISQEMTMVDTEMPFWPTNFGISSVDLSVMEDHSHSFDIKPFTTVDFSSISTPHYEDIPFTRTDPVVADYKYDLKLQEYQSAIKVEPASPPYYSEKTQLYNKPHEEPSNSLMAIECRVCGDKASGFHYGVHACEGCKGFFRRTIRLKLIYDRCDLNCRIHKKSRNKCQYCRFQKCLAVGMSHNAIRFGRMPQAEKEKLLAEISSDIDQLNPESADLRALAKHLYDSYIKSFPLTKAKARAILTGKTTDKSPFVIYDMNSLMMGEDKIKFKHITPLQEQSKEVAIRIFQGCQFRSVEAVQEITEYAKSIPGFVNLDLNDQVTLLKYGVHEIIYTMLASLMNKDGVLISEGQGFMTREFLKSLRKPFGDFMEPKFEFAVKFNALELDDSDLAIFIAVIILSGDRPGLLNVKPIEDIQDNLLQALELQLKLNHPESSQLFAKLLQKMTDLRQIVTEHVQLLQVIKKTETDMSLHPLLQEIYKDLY

SMILES	pEC50 [1]	Activity [2]	Activity [3]	Activity [4]	Activity [5]
Cc1cc(-c2ccc(C(=O)O)cc2)cc(C(C)(C)C)c1	4.92	–	–	–	–
Cc1cc(-c2cc(C(C)(C)C)cc(C(C)(C)C)c2)ccc1C(=O)O	5.18	Active	Active	Active	Active
Cc1cc(-c2cc(C(F)(F)F)cc(C(F)(F)F)c2)ccc1CC(=O)O	6.54	Active	Active	Active	Active

— ChEMBL document CHEMBL4304816, “A Novel Biphenyl-based Chemotype of Retinoid X Receptor Ligands Enables Subtype and Heterodimer Preferences” (ACS Med Chem Lett, 2019)
